From ChEMBL document CHEMBL3596194, “Design, synthesis and biological evaluation of bivalent benzoxazolone and benzothiazolone ligands as potential anti-inflammatory/analgesic agents” (Bioorg Med Chem, 2015)
Blank lines part the entries; values can stand above or below the compound they belong to. Active and inactive are the calls of the source. The rule behind the calls is not given here.

Assays:
Vero = experiment: Cytotoxicity against African green monkey Vero cells up to 25 ug/ml after 48 hrs by neutral red assay relative to control; format: cell-based; conditions: chlorocebus sabaeus
Summary of the method: (§1)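 Cells grown in RPMI-1640 with 10% bovine calf serum and amikacin at 37 °C, 5% CO2. Seeded at 25,000 cells/well and grown 24 h, then exposed 48 h to samples diluted in serum-free medium. Viability by Neutral Red; % decrease vs vehicle; IC50 from dose curves. Triplicate runs, mean reported; doxorubicin as positive control.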

SK-MEL [1] = experiment: Cytotoxicity against human SK-MEL cells up to 25 ug/ml after 48 hrs by neutral red assay relative to control; format: cell-based; summary of the method: as §1
[2] = biological target: T1, Nitric oxide synthase, inducible (Mus musculus) (UniProt P29477); experiment: Antiinflammatory activity in mouse RAW264.7 cells assessed as inhibition of LPS-induced iNOS activity up to 25 ug/ml incubated for 30 mins prior to LPS challenge measured after 24 hrs by Griess assay; format: cell-based
T1 sequence (whole entry): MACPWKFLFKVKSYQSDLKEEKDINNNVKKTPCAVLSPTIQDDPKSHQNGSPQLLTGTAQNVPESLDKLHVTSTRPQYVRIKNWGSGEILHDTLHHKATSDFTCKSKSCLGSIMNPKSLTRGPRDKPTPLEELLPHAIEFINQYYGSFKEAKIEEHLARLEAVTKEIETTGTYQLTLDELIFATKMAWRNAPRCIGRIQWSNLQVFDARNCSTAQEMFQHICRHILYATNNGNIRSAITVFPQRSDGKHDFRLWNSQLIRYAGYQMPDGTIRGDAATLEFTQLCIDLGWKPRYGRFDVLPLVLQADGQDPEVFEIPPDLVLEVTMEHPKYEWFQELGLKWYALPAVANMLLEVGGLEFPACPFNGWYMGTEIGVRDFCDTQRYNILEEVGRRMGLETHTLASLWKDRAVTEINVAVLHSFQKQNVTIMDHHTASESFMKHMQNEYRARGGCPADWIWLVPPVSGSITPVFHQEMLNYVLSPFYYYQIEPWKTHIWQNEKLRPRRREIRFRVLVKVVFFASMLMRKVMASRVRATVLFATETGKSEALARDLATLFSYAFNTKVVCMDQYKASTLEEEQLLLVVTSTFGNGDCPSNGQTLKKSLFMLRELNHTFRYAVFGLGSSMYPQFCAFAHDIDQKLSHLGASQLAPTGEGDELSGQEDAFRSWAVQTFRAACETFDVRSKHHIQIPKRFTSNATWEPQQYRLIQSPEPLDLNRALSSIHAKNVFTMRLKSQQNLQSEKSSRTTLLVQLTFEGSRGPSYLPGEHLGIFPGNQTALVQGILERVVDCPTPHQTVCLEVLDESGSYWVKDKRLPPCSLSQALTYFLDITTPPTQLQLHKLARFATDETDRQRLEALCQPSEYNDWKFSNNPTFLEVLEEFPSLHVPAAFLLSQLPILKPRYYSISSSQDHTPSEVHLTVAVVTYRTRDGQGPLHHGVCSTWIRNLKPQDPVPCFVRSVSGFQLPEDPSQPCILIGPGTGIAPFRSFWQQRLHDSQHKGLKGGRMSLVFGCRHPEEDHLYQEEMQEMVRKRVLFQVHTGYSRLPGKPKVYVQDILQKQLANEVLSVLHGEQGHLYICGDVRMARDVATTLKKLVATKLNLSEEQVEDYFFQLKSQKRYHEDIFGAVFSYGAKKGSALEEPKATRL
Summary of the method: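 RAW264.7 macrophages seeded at 50,000 cells/well and grown 24 h to ≥75% confluency. Compounds in serum-free medium added 30 min before LPS (5 μg/mL), then 24 h incubation. Nitrite in the supernatant measured with Griess reagent.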

BT-549 [3] = experiment: Cytotoxicity against human BT549 cells up to 25 ug/ml after 48 hrs by neutral red assay relative to control; format: cell-based; conditions: bt-549, 48 h; summary of the method: as §1
[4] = Antiinflammatory activity in human SW1353 cells assessed as inhibition of PMA-induced NF-kappaB activity incubated for 30 mins prior to PMA challenge measured after 8 hrs by luciferase reporter gene assay; format: cell-based
Summary of the method: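 SW1353 cells in DMEM/F12 with 10% FBS, electroporated with NF-κB luciferase plasmid (160 V, one 70-ms pulse), plated at 1.25 × 10⁵ cells/well. After 24 h, graded compound concentrations added 30 min before PMA 70 ng/mL, then 8 h incubation. Luciferase read-out, % inhibition versus vehicle, IC50 from dose curves. Sp-1 reporter served as nonspecific control.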

SK-OV-3 = experiment: Cytotoxicity against human SKOV3 cells up to 25 ug/ml after 48 hrs by neutral red assay relative to control; format: cell-based; conditions: sk-ov-3, 48 h; summary of the method: as §1
[5] = Cytotoxicity against pig LLC-PK11 cells up to 25 ug/ml after 48 hrs by neutral red assay relative to control; format: cell-based, Sus scrofa; conditions: llc-pk11, 48 h; summary of the method: as §1
KB = experiment: Cytotoxicity against human KB cells up to 25 ug/ml after 48 hrs by neutral red assay relative to control; format: cell-based; summary of the method: as §1
SW1353 = experiment: Antiinflammatory activity in human SW1353 cells assessed as inhibition of PMA-induced NF-kappaB activity up to 25 ug/ml incubated for 30 mins prior to PMA challenge measured after 8 hrs by luciferase reporter gene assay; format: cell-based
Summary of the method: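 SW1353 chondrosarcoma cells grown in DMEM/F12 with 10% FBS at 37 °C, 5% CO2. Cells electroporated with an NF-κB luciferase plasmid (50 μg/mL, 160 V, one 70-ms pulse) and plated at 1.25 × 10⁵ cells/well. After 24 h, compound was added 30 min before PMA (70 ng/mL), then 8 h incubation. Luciferase read-out as % inhibition vs vehicle; IC50 from dose curves. Sp-1 served as a counter-screen.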

BT-549 [6] = experiment: Cytotoxicity against human BT549 cells after 48 hrs by neutral red assay relative to control; format: cell-based; conditions: BT-549, 48 h
Summary of the method: (§2)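 Cells grown in RPMI-1640 with 10% bovine calf serum and amikacin at 37°C, 5% CO₂. Seeded 25,000 cells/well, grown 24 h, then exposed to compounds diluted in serum-free medium for 48 h. Viability by Neutral Red uptake, % decrease versus vehicle control. IC50 from dose curves, triplicate means. Doxorubicin positive control.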

SK-MEL [7] = experiment: Cytotoxicity against human SK-MEL cells after 48 hrs by neutral red assay relative to control; format: cell-based; summary of the method: as §2

SMILES: O=c1sc2ccccc2n1CCCCN1CCN(CCCCn2c(=O)sc3ccccc32)CC1
- Activity (Vero): Non-toxic
- Activity (SK-MEL [1]): Non-toxic
- inhibition [2]: inactive
- Activity (BT-549 [3]): Non-toxic
- IC50 [4]: 2.28 µM
- Activity (SK-OV-3): Non-toxic
- Activity [5]: Non-toxic
- Activity (KB): Non-toxic

- inhibition [2]: inactive
SMILES: O=c1oc2ccccc2n1CCCN1CCN(CCn2c(=O)oc3ccccc32)CC1
- Activity (Vero): Non-toxic
- Activity (SK-MEL [1]): Non-toxic
- inhibition (SW1353): inactive
- Activity (BT-549 [3]): Non-toxic
- Activity (SK-OV-3): Non-toxic
- Activity [5]: Non-toxic
- Activity (KB): Non-toxic

SMILES: O=c1oc2ccccc2n1CCCCCN1CCN(CCCn2c(=O)oc3ccccc32)CC1
- Activity (Vero): Non-toxic
- Activity (SK-MEL [1]): Non-toxic
- inhibition (SW1353): inactive
- Activity (BT-549 [3]): Non-toxic
- Activity (SK-OV-3): Non-toxic
- Activity [5]: Non-toxic
- Activity (KB): Non-toxic

- inhibition [2]: inactive
SMILES: O=c1sc2ccccc2n1CCCCN1CCN(CCn2c(=O)sc3ccccc32)CC1
- Activity (Vero): Non-toxic
- Activity (SK-MEL [1]): Non-toxic
- inhibition (SW1353): inactive
- Activity (BT-549 [3]): Non-toxic
- Activity (SK-OV-3): Non-toxic
- Activity [5]: Non-toxic
- Activity (KB): Non-toxic

SMILES: O=c1sc2ccccc2n1CCCCCCN1CCN(CCCn2c(=O)sc3ccccc32)CC1
- Activity (Vero): Non-toxic
- IC50 (BT-549 [6]): 25 µM
- IC50 (SK-MEL [7]): 12 µM
- IC50 [4]: 2.4 µM
- Activity (SK-OV-3): Non-toxic
- Activity [5]: Non-toxic
- Activity (KB): Non-toxic

SMILES: O=c1oc2ccccc2n1CCCCCCN1CCN(CCCCCn2c(=O)oc3ccccc32)CC1
- Activity (Vero): Non-toxic
- IC50 (BT-549 [6]): 22.5 µM
- IC50 (SK-MEL [7]): 23 µM
- IC50 [4]: 1.4 µM
- Activity (SK-OV-3): Non-toxic
- Activity [5]: Non-toxic
- Activity (KB): Non-toxic

SMILES: O=c1oc2ccccc2n1CCCCCCN1CCN(CCn2c(=O)oc3ccccc32)CC1
- Activity (Vero): Non-toxic
- Activity (SK-MEL [1]): Non-toxic
- Activity (BT-549 [3]): Non-toxic
- IC50 [4]: 3.07 µM
- Activity (SK-OV-3): Non-toxic
- Activity [5]: Non-toxic
- Activity (KB): Non-toxic

- inhibition [2]: inactive
SMILES: O=c1oc2ccccc2n1CCN1CCN(CCn2c(=O)oc3ccccc32)CC1
- Activity (Vero): Non-toxic
- Activity (SK-MEL [1]): Non-toxic
- inhibition (SW1353): inactive
- Activity (BT-549 [3]): Non-toxic
- Activity (SK-OV-3): Non-toxic
- Activity [5]: Non-toxic
- Activity (KB): Non-toxic

- inhibition [2]: inactive
SMILES: O=c1sc2ccccc2n1CCN1CCN(CCn2c(=O)sc3ccccc32)CC1
- Activity (Vero): Non-toxic
- Activity (SK-MEL [1]): Non-toxic
- inhibition (SW1353): inactive
- Activity (BT-549 [3]): Non-toxic
- Activity (SK-OV-3): Non-toxic
- Activity [5]: Non-toxic
- Activity (KB): Non-toxic

SMILES: O=c1oc2ccccc2n1CCCCCCN1CCN(CCCCCCn2c(=O)oc3ccccc32)CC1
- Activity (Vero): Non-toxic
- IC50 (BT-549 [6]): 18.5 µM
- inhibition (SW1353): inactive
- IC50 (SK-MEL [7]): 21.3 µM
- Activity (SK-OV-3): Non-toxic
- Activity [5]: Non-toxic
- Activity (KB): Non-toxic

SMILES: C=C1C(=O)O[C@@H]2[C@H]3O[C@]3(C)CC/C=C(\C)CC[C@@H]12
- IC50 [4]: 2.57 µM

- inhibition [2]: inactive
SMILES: O=c1oc2ccccc2n1CCCCN1CCN(CCCn2c(=O)oc3ccccc32)CC1
- Activity (Vero): Non-toxic
- Activity (SK-MEL [1]): Non-toxic
- inhibition (SW1353): inactive
- Activity (BT-549 [3]): Non-toxic
- Activity (SK-OV-3): Non-toxic
- Activity [5]: Non-toxic
- Activity (KB): Non-toxic

SMILES: O=c1sc2ccccc2n1CCCCCCN1CCN(CCn2c(=O)sc3ccccc32)CC1
- Activity (Vero): Non-toxic
- IC50 (BT-549 [6]): 25 µM
- IC50 (SK-MEL [7]): 25 µM
- IC50 [4]: 2.95 µM
- Activity (SK-OV-3): Non-toxic
- Activity [5]: Non-toxic
- Activity (KB): Non-toxic

- inhibition [2]: inactive
SMILES: O=c1oc2ccccc2n1CCCCN1CCN(CCCCn2c(=O)oc3ccccc32)CC1
- Activity (Vero): Non-toxic
- Activity (SK-MEL [1]): Non-toxic
- inhibition (SW1353): inactive
- Activity (BT-549 [3]): Non-toxic
- Activity (SK-OV-3): Non-toxic
- Activity [5]: Non-toxic
- Activity (KB): Non-toxic

SMILES: O=c1oc2ccccc2n1CCCCCCN1CCN(CCCn2c(=O)oc3ccccc32)CC1
- Activity (Vero): Non-toxic
- Activity (SK-MEL [1]): Non-toxic
- inhibition (SW1353): inactive
- Activity (BT-549 [3]): Non-toxic
- Activity (SK-OV-3): Non-toxic
- Activity [5]: Non-toxic
- Activity (KB): Non-toxic

SMILES: O=c1sc2ccccc2n1CCCCCN1CCN(CCCn2c(=O)sc3ccccc32)CC1
- Activity (Vero): Non-toxic
- IC50 (BT-549 [6]): 14 µM
- IC50 (SK-MEL [7]): 16.8 µM
- IC50 [4]: 1.46 µM
- Activity (SK-OV-3): Non-toxic
- Activity [5]: Non-toxic
- Activity (KB): Non-toxic

SMILES: O=c1sc2ccccc2n1CCCCCN1CCN(CCCCn2c(=O)sc3ccccc32)CC1
- Activity (Vero): Non-toxic
- IC50 (BT-549 [6]): 22.1 µM
- IC50 (SK-MEL [7]): 17.5 µM
- IC50 [4]: 1.18 µM
- Activity (SK-OV-3): Non-toxic
- Activity [5]: Non-toxic
- Activity (KB): Non-toxic

SMILES: O=c1oc2ccccc2n1CCCCCN1CCN(CCn2c(=O)oc3ccccc32)CC1
- Activity (Vero): Non-toxic
- Activity (SK-MEL [1]): Non-toxic
- Activity (BT-549 [3]): Non-toxic
- Activity (SK-OV-3): Non-toxic
- Activity [5]: Non-toxic
- Activity (KB): Non-toxic

SMILES: O=c1oc2ccccc2n1CCCCCCN1CCN(CCCCn2c(=O)oc3ccccc32)CC1
- Activity (Vero): Non-toxic
- Activity (SK-MEL [1]): Non-toxic
- Activity (BT-549 [3]): Non-toxic
- IC50 [4]: 1.24 µM
- Activity (SK-OV-3): Non-toxic
- Activity [5]: Non-toxic
- Activity (KB): Non-toxic

SMILES: O=c1oc2ccccc2n1CCCN1CCN(CCCn2c(=O)oc3ccccc32)CC1
- Activity (Vero): Non-toxic
- Activity (SK-MEL [1]): Non-toxic
- inhibition [2]: inactive
- Activity (BT-549 [3]): Non-toxic
- IC50 [4]: 4.91 µM
- Activity (SK-OV-3): Non-toxic
- Activity [5]: Non-toxic
- Activity (KB): Non-toxic
